Reference: paper PMC12780024 (Nature Communications, 2025)
Each block holds one molecule with its values, some of them ahead of it. Square brackets hold non-standard residues; d marks the D form. Ends that are not written are not given here. Hyp = O=C(O)[C@@H]1C[C@@H](O)CN1

Columns and labels:
[1] = cited from earlier work
Arabidopsis leaves = assay: Time-resolved stomatal conductance; assay type: in vivo, Arabidopsis thaliana
Method in brief: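 Plants grown in short days (10/14 h) at 22 °C. Detached leaves equilibrated in an LI-6800 chamber until gsw was stable, then given 2 µM ABA. Chamber settings: 200 µmol m−2 s−1 light (90% red, 10% blue), 22 °C, 75% RH, 400 ppm CO2, […]. Time-resolved gsw reported as mean ± s.d. of at least three biological replicates.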

[2] = test system: stomata (guard cells) of Arabidopsis leaves; assay: Stomatal aperture measurement; assay type: cell-based, Arabidopsis thaliana
Method in brief: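 Abaxial epidermis peeled from leaves of 3–4-week-old plants. Pore width and length measured by light microscopy and expressed as W/L ratio. n = 15 per time point, at least three independent experiments.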

SRK2D = assay: Protein mobility shift assay; assay type: cell-based, Arabidopsis thaliana; settings: wild type protoplasts, 1 μM, 30 min, Phos-Tag; diminished by phosphatase
Method in brief: (§1)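 Mesophyll protoplasts (6 × 10^4) transfected with 10 µg 35S::kinase-GFP plasmid and kept 18 h at 21 °C in W5 under continuous light. Treated with 1 µM peptide or ABA for up to 30 min, frozen, ground and lysed (Tris pH 7.5 buffer). Cleared lysate run on Phos-Tag SDS-PAGE and blotted with anti-GFP; tubulin as internal control. For dephosphorylation, lysate incubated with λ-phosphatase at 30 °C for 30 min, with or without NaF/NaVO3 inhibitors.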

[3] = test system: H2O2 accumulation in rosette leaves; assay: DAB staining of H2O2 in leaves; assay type: in vivo, Arabidopsis thaliana; settings: 2 h
Method in brief: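 Four-week-old rosette leaves treated 2 h with test peptide (100 µM) or hormone control (1 µM), then immersed in freshly prepared 100 µg/ml DAB in the dark for 8 h. Fixed and bleached in ethanol/acetic acid/glycerol (3:1:1), rinsed with distilled water, and photographed on a white background for H2O2 staining.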

SRK2E = assay: Protein mobility shift assay; assay type: cell-based, Arabidopsis thaliana; settings: wild type protoplasts, 1 μM, 30 min, Phos-Tag; diminished by phosphatase
Method in brief: as §1

[4] = test system: Arabidopsis seedlings (primary root); assay: Primary root growth inhibition / LRR-RLK screening; assay type: in vivo, Arabidopsis thaliana; settings: 0.75 µM CLE5p
Method in brief: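 Arabidopsis lrr-rlk mutant seedlings were germinated on 1/2MS agar for 3 days. They were then transferred to 1/2MS agar containing 0.75 µM test peptide. Primary root length was measured after 3 days of peptide treatment.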

[5] = molecular target: GHR1 extracellular domain; assay: Isothermal titration calorimetry; assay type: binding, Arabidopsis thaliana; settings: read-out: dissociation constant (Kd); ITC, MicroCal ITC200, 37 °C, 1 mM CLE5p into 0.1 mM GST-GHR1, 20 mM Tris-HCl pH 7.5, 25 mM NaCl, 5% glycerol; One Set of Sites; ± fitting errors; repeated twice
Method in brief: (§2)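 Recombinant GST-fused receptor protein, gel-filtered into titration buffer, titrated at 37 °C with sequential injections of test peptide at 180 s intervals. Cell stirred at 800 rpm, reference power 5 µcal/s. GST alone served as negative control. Data fitted to a one-set-of-sites model to give Kd, stoichiometry N, ΔG, ΔH and -TΔS.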

[6] = molecular target: BAM1 extracellular domain; assay: Isothermal titration calorimetry; assay type: binding, Arabidopsis thaliana; settings: read-out: dissociation constant (Kd); ITC, MicroCal ITC200, 37 °C, 1 mM CLE5p into 0.1 mM GST-BAM1, 20 mM Tris-HCl pH 7.5, 25 mM NaCl, 5% glycerol; One Set of Sites; ± fitting errors; repeated twice
Method in brief: as §2

[7] = molecular target: T1, GST-GHR1 (LRR repeats of GUARD CELL HYDROGEN PEROXIDE-… 1, N-terminal GST fusion) (Arabidopsis thaliana); assay: ITC
T1 sequence (C0LGQ9 whole entry, looked up): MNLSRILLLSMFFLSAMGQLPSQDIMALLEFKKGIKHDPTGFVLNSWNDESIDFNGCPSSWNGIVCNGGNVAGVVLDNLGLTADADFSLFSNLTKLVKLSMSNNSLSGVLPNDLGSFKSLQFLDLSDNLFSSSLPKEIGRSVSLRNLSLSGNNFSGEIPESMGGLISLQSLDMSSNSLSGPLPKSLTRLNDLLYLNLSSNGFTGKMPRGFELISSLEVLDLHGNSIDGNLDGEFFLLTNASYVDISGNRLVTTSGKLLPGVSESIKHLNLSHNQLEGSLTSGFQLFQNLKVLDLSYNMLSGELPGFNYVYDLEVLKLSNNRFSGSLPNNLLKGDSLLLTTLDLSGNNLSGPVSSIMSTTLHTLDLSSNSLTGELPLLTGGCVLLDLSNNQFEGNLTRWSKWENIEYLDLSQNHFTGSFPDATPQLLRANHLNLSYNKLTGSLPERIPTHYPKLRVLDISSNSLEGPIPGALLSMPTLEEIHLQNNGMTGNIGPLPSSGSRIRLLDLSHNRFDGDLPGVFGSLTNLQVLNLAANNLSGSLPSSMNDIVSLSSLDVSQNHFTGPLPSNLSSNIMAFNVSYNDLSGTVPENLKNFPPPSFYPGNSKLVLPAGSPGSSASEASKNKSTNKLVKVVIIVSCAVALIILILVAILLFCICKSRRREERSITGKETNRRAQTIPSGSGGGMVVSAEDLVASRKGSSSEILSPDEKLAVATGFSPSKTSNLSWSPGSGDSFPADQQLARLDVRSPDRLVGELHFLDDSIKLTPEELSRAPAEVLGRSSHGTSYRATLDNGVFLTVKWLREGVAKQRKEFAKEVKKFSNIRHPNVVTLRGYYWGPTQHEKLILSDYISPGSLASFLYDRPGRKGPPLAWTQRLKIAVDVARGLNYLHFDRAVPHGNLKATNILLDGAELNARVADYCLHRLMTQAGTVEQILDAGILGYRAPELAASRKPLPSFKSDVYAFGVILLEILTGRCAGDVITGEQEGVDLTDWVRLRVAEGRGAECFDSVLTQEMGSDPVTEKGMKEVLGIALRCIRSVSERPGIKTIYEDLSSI

[8] = molecular target: T2, GST-BAM1 (LRR repeats of BARELY ANY MERISTEM 1, N-terminal GST fusion) (Arabidopsis thaliana); assay: ITC
T2 sequence (O49545 whole entry, looked up): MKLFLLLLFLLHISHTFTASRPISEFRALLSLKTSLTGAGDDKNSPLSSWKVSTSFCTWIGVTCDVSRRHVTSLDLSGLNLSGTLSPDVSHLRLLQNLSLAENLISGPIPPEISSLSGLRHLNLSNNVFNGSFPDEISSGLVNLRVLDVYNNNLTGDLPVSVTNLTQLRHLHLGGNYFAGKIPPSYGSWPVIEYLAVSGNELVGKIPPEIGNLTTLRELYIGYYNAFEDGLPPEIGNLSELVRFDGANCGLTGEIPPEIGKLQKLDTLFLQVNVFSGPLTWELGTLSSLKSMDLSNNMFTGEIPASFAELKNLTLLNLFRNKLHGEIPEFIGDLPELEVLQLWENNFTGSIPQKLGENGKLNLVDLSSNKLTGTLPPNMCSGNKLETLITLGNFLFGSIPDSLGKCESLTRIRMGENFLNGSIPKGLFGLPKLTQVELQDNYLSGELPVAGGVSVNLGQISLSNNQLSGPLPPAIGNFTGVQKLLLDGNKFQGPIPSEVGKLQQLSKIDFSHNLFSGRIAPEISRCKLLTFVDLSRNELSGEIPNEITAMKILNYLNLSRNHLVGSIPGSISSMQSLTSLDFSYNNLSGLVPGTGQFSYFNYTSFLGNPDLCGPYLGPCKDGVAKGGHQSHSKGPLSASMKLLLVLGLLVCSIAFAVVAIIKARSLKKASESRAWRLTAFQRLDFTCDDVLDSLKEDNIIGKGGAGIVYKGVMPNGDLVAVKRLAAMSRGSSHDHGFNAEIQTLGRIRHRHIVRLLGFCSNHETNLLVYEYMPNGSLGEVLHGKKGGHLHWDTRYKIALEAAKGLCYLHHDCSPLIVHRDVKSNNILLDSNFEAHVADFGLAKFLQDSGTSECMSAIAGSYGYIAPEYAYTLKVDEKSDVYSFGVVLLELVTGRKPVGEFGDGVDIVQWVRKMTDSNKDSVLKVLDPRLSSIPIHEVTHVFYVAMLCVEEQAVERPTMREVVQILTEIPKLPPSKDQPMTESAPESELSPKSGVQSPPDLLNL

Molecule: CC1=CC(=O)CC(C)(C)[C@@]1(O)/C=C/C(C)=C\C(=O)O [ABA, abscisic acid]
stomatal closure [1]: induce rapid stomatal closure | stomatal conductance response to ABA (Arabidopsis leaves; 35S::SRK2E(Triple A)/srk2e leaves, 2 µM ABA): insensitive to the ABA treatment | stomatal conductance response to ABA (Arabidopsis leaves; 35S::SRK2E/srk2e leaves, 2 µM ABA, compared to srk2e): decreased rapidly | stomatal conductance response to ABA (Arabidopsis leaves; bam1-3, ghr1, bam1-3ghr1 leaves, 2 µM ABA): insensitive to the ABA-induced reduction of stomatal conductance | stomatal conductance response to ABA (Arabidopsis leaves; cle5-1 leaves, 2 μM ABA): insensitive to ABA treatment | stomatal conductance response to ABA (Arabidopsis leaves; pGC1::CLE5/cle5-1 leaves (stomata-specific CLE5), 2 μM ABA): sufficient to elicit ABA-induced stomatal closure | stomatal conductance response to ABA (Arabidopsis leaves; wild type and pCLE5::CLE5/cle5-1 leaves, 2 μM ABA): began to close their stomata promptly after ABA application | stomatal closure ([2]; cle5-1 and bam1-3ghr1 leaves, 2 µM ABA, 30 min): failed to induce stomatal closure | SRK2D-GFP mobility shift (phosphorylation) (SRK2D): a distinct band shift was detected | H2O2 accumulation (DAB staining) ([3]; 1 µM ABA): induced H2O2 accumulation | SRK2E-GFP mobility shift (phosphorylation) (SRK2E): a distinct band shift was detected

Molecule: CLE25p: root-derived CLE peptide transported from roots to leaves (RKVPNGPDPIHN; ends and bridges not checked; UniProt Q8LFL4 58-69, looked up)
drought stress response ([1]; root-derived, transported from roots to leaves): promotes drought stress resistance by stimulating ABA biosynthesis

Now from value to molecule, other results behind:

Kd [5]: 7.39 µM | Kd [6]: 2.52 µM
Molecule: CLE5p: mature CLE5 dodecapeptide, hydroxyproline at residues 4 and 7, non-arabinosylated (RVS[Hyp]GG[Hyp]DPQHH)
root growth inhibition, in words ([4]; bam1-3, ghr1, bam1-3ghr1 seedlings): Neither single bam1-3 and ghr1 nor double bam1-3ghr1 mutants showed significant growth defects | root growth inhibition, in words ([4]; bam3 and wild type seedlings): sensitive to the CLE5p-induced root growth inhibition | stomatal closure ([2]; rbohDrbohF double mutant leaves): induced stomatal closure | H2O2 accumulation (DAB staining) ([3]; 100 µM CLE5p, detached leaves): no hydrogen peroxide (H2O2) accumulation

Kd [7]: 7.39 µM | Kd [8]: 2.52 µM
Molecule: RVS[Hyp]GG[Hyp]DPQHH [CLE5 dodecapeptide (CLE5p)]
